Hits are enriched below; roughly 1.8% of the tested compounds scored in any of these assays.
HSV augment – HSV replication enhancement | HSV replication augmentation in cells, fold increase | maximum fold increase | 0.005% of 220,000 active; in the data active = maximum fold increase above about 1.5; inconclusive = no clear call, values can overlap the other calls; tested in PC3 cells
TNF death inh – TNF-alpha cell death inhibition in Jurkat FADD-/- cells; Jurkat FADD-/- TNF necroptosis rescue, ATP luminescence, 24 h; 0 = TNF only, 100 = no-TNF cells; activation (protection from cell death), % at 10 µM; 0.068% of 220,000 active;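 active = activation, meaning protection from cell death, of at least 50% relative to plate controls; inactive = activation below 50%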;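 note: necroptosis triggered by 40 ng/mL TNF-alpha added together with compound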
zVAD death inh – L929 zVAD cell death inhibition; L929 zVAD necroptosis rescue, ATP luminescence, 24 h; with zVAD 60 µM; viability rescue, % at 10 µM; 0.38% of 220,000 active;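 active = activation, scaled between plate controls, above about 75%, limit read from the data; inactive = activation under that limit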
Furin inhibitor – human furin inhibition | P09958 | purified furin, fluorogenic substrate cleavage | inhibition, % at 20 µM or 30 µM | 0.061% of 220,000 active | AID 463115; in the data active = inhibition above about 25%
Target sequence (P09958 108-714 limits assumed): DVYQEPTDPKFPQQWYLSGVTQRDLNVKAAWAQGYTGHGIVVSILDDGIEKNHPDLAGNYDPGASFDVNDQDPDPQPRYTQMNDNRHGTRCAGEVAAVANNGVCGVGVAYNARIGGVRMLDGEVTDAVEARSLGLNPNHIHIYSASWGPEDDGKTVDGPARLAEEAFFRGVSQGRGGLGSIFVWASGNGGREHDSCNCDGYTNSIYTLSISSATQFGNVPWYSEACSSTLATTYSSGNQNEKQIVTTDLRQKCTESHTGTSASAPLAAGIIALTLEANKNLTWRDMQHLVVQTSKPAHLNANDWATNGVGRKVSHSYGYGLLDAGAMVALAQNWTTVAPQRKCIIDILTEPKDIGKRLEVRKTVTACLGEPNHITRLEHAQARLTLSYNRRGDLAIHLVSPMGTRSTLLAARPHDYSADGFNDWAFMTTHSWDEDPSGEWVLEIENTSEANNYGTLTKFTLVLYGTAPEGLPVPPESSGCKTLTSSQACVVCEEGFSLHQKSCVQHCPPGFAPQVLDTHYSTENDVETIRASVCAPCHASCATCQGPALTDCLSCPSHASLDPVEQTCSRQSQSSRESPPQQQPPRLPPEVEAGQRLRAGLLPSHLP
Autophagy HCS – alters autophagy in cells; MEF GFP-LC3 puncta imaging; test concentration mostly 10 µM; calls only at 10 µM (by protocol); 0.98% of 190,000 active;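 active = percentage of spot-positive cells more than 3 SD above its plate mean, without a fluorescence outlier flag or 80% toxicity; inconclusive = no clear call, values can overlap the other calls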
Dynein transport – dynein cargo transport inhibition; 3617.4 mouse cells, GR-EGFP nuclear translocation imaging; test concentration mostly 20 µM; stimulated with dexamethasone, 1 µM; stronger effect = lower value; z-score, hits read low; 0.47% of 220,000 active; AID 1381;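 active = plate z-score of nuclear minus cytoplasmic receptor signal below a set negative limit, without overly bright fluorescence or cell loss, cut at about -3.5 in these data, passing the limit was not always enough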;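 note: z-score of nuclear minus cytoplasmic ring GR-EGFP intensity difference per well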
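Schedule: 48 h induction, then 1 h compound, then 30 min agonist, 37 °C. Buffer or medium: tetracycline-free induction medium containing charcoal-stripped FBS. Reagent: 1.0 µM final dexamethasone stimulus. Evaluation: nuclear versus cytoplasmic GR-EGFP signal, averaged per well. Signal: high-content fluorescence imaging after fixation.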
A number is an active result; - = inactive; ? = inconclusive; . = no result shown; + = active, no number.

SMILES | HSV augment | TNF death inh | zVAD death inh | Furin inhibitor | Autophagy HCS | Dynein transport
CCN(CC)C(=O)Cn1cnc2ccccc2c1=O | - | - | - | - | - | -
CCOc1ccc(-n2c(COc3ccc(C)cc3)nnc2SCC(N)=O)cc1 | - | - | - | - | - | -
CC(=O)N1CCc2cc(S(=O)(=O)N3CCOCC3)ccc21 | - | - | - | - | - | -
Cc1cc(OCc2cn3cccnc3n2)ccc1Cl | - | - | - | - | - | -
O=C1/C(=C/c2ccncc2)CCC/C1=C\c1ccncc1 | - | - | - | - | + | -6.96
CCC(C)NS(=O)(=O)c1ccc(S(=O)(=O)N2CC=C(c3ccc(F)cc3)CC2)cc1 (stereo not given) | - | - | - | - | - | -
CCCC(=O)NC(C)c1nc(-c2ccc(C)cc2)no1 (stereo not given) | - | . | . | . | . | .
Cc1ccc(CN2[C@@H](CC(C)C)COCCS2(=O)=O)cc1 | - | . | . | . | . | .
COc1ccc(NC(=S)NC(NC(=O)c2cccc(C)c2)C(Cl)(Cl)Cl)c([N+](=O)[O-])c1 (stereo not given) | - | - | - | - | + | -
CCOc1cc(-n2cnnn2)c(OCC)cc1NC(=O)c1cc2ccc(N(CC)CC)cc2oc1=O | . | - | - | - | + | -
O=C(Nc1ccc2c(c1)CCC2)c1cnn2c1NC(c1ccco1)CC2C(F)(F)F (stereo not given) | - | - | - | - | + | -
Cc1ccccc1OCC(O)Cn1c(=N)n(CCN2CCOCC2)c2ccccc21 (stereo not given) | - | - | - | - | - | -
CCOC(=O)C(=NCC1CCCO1)NNc1ccccc1Cl (stereo not given) | - | - | - | - | . | -
O=c1c2ccc([N+](=O)[O-])cc2ncn1CCOc1cccc(Br)c1 | - | - | - | - | + | -
COc1cc(C)c(NC(=S)Nc2ccc(Cl)c(Cl)c2)cc1OC | - | - | - | - | - | -
CCCN1C(=O)/C(=C/c2ccc(N3CCOCC3)cc2)NC1=S | 1.6 | - | - | - | - | -
Cc1nn(-c2ccc([N+](=O)[O-])cc2)c2c1C(c1cccc(Br)c1)N1C(=N2)C(=O)Nc2ccccc21 (stereo not given) | - | - | - | - | + | -
CCN(CC)c1nc(C)c(C(=S)Nc2cc([N+](=O)[O-])ccc2Cl)s1 | . | - | - | - | + | -
CC(C)CC(=O)CC1(O)C(=O)Nc2ccccc21 (stereo not given) | - | - | - | - | - | -
CCOC(=O)CCc1c(C)nc2cc(-c3ccccc3OC)[nH]n2c1=O | - | - | - | - | - | -
Cc1ccc(C)c(OCCn2cc(/C=C(\C#N)C(=O)NCc3cccs3)c3ccccc32)c1 | - | - | - | - | - | -
O=[N+]([O-])c1ccc(/C=N/Nc2nc(N3CCCC3)nc(N3CCCC3)n2)o1 | - | - | - | - | - | -
CC(C)Cn1c(N)c(C(=O)CSc2nc3ccccc3c(=O)n2CCCN2CCOCC2)c(=O)n(C)c1=O | - | - | - | - | + | -
COc1ccc(OC)c(C2C3CN(C(C)C)CC=C3C(C#N)=C(N)C2(C#N)C#N)c1 (stereo not given) | ? | - | - | - | + | -
c1ccc2c(CNCCN3CCOCC3)cccc2c1 | - | - | - | - | + | -
SMILES | HSV augment | TNF death inh | zVAD death inh | Furin inhibitor | Autophagy HCS | Dynein transport
CCN(CC)CCCNC(=O)c1sc2nc(-c3ccc(F)cc3)cn2c1C | - | - | - | - | + | -
CCOC(=O)c1cc(C#N)c(SC)nc1C | - | - | - | - | . | -
CC1=CC(C)(C)N(S(=O)(=O)c2ccc(C)cc2)c2cc(C)ccc21 | - | - | - | - | + | -
Nc1nonc1C(=O)NCCNCc1cc(Br)ccc1OCc1ccc(F)cc1 | - | - | - | - | + | -
CCOC(=O)NC(=O)CSc1nc(C)cc(C(F)(F)F)c1C#N | - | - | - | - | - | -
COc1ccc(S(=O)(=O)Nc2ccc(O)c(Sc3ncn[nH]3)c2)cc1 | - | - | - | - | - | -
C/C(Cl)=C/CN1C(=O)C2C3C=CC(C3)C2C1=O (stereo not given) | - | 67.9 | - | - | - | -
CCN1C(=O)/C(=C/c2ccc(N3CCCC3)cc2)NC1=S | ? | - | - | - | + | -
N#Cc1sc2nc(-c3ccccc3)cc(C(F)(F)F)c2c1N | - | - | - | - | + | -
